Values after ≈ are worked out from the molar mass of the structure shown. Active and inactive are the calls of the source. The rule behind the calls is not given here.
What was measured:
Bacillus subtilis [1] = assay: Antimicrobial activity against Bacillus subtilis at 10 ug; type: functional, organism-based
Procedure, shortened: (§1)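 Direct bioautography: each compound is spotted onto TLC plates and the solvent evaporated. The test organism is then grown directly on the plate. Growth inhibition is scored at the spot as active (+) or very active (++). Where a number is given, it is the radius in mm of the inhibition zone around the spot.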

KB [2] = assay: Cytotoxicity against vinblastine-resistant human KB cells; type: functional; settings: read-out: ED50 (the source's name)
Procedure, shortened: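 The vinblastine-resistant KB-V1 line was tested both with and without added vinblastine in the cultured tumour-cell cytotoxicity panel. Results are reported as ED50.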

Penicillium oxalicum [3] = assay: Antimicrobial activity against Penicillium oxalicum at 0.1 ug; type: functional; settings: for zone of inhibition at 0.1 µg/disc: read-out: IZ; procedure, shortened: as §1
[4] = molecular target: Human immunodeficiency virus type 1 reverse transcriptase (Human immunodeficiency virus 1, UniProt Q72547); assay: (§2) Inhibition of HIV1 RT at 200 uM
Procedure, shortened: (§3)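 HIV-1 reverse transcriptase inhibition was measured in an ELISA-based system.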

Bacillus subtilis [5] = assay: Antimicrobial activity against Bacillus subtilis at 5 ug; type: functional, organism-based; procedure, shortened: as §1
Escherichia coli [6] = assay: Antimicrobial activity against Escherichia coli at 1 ug; type: functional, organism-based; procedure, shortened: as §1
ZR-75-1 = assay: Cytotoxicity against human ZR-75-1 cells; type: functional; settings: read-out: ED50 (the source's name)
Lu1 = assay: Cytotoxicity against human Lu1 cells; type: functional; settings: read-out: ED50 (the source's name)
Penicillium oxalicum [7] = assay: Antimicrobial activity against Penicillium oxalicum at 1 ug; type: functional; settings: read-out: IZ; procedure, shortened: as §1
Plasmodium falciparum [8] = assay: Antimalarial activity against chloroquine-resistant Plasmodium falciparum W2; type: functional, organism-based
Procedure, shortened: (§4)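 In vitro growth inhibition of Plasmodium falciparum clones D6 (chloroquine-sensitive) and W2 (chloroquine-resistant); IC50 reported in μg/mL.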

Penicillium oxalicum [9] = assay: Antimicrobial activity against Penicillium oxalicum at 5 ug; type: functional; settings: read-out: IZ; procedure, shortened: as §1
LNCaP = assay: Cytotoxicity against human LNCAP cells; type: functional; settings: read-out: ED50 (the source's name)
Bacillus subtilis [10] = assay: Antimicrobial activity against Bacillus subtilis at 0.1 ug; type: functional, organism-based; procedure, shortened: as §1
Escherichia coli [11] = assay: Antimicrobial activity against Escherichia coli at 5 ug; type: functional, organism-based; procedure, shortened: as §1
Penicillium oxalicum [12] = assay: Antimicrobial activity against Penicillium oxalicum at 10 ug; type: functional; settings: read-out: IZ; procedure, shortened: as §1
Micrococcus luteus [13] = assay: Antimicrobial activity against Micrococcus luteus at 0.1 ug; type: functional, organism-based; procedure, shortened: as §1
Penicillium oxalicum [14] = assay: Antimicrobial activity against Penicillium oxalicum at 0.01 ug; type: functional; procedure, shortened: as §1
KB [15] = assay: Cytotoxicity against vinblastine-sensitive human KB cells; type: functional; settings: read-out: ED50 (the source's name)
Micrococcus luteus [16] = assay: Antimicrobial activity against Micrococcus luteus at 1 ug; type: functional, organism-based; procedure, shortened: as §1
KB [17] = assay: Cytotoxicity against human KB cells; type: functional; settings: read-out: ED50 (the source's name)
Micrococcus luteus [18] = assay: Antimicrobial activity against Micrococcus luteus at 10 ug; type: functional, organism-based; procedure, shortened: as §1
Escherichia coli [19] = assay: Antimicrobial activity against Escherichia coli at 10 ug; type: functional, organism-based; procedure, shortened: as §1
Micrococcus luteus [20] = assay: Antimicrobial activity against Micrococcus luteus at 5 ug; type: functional, organism-based; procedure, shortened: as §1
Escherichia coli [21] = assay: Antimicrobial activity against Escherichia coli at 0.1 ug; type: functional, organism-based; procedure, shortened: as §1
Bacillus subtilis [22] = assay: Antimicrobial activity against Bacillus subtilis at 1 ug; type: functional, organism-based; procedure, shortened: as §1
Plasmodium falciparum [23] = assay: Antimalarial activity against chloroquine-sensitive Plasmodium falciparum D6; type: functional, organism-based; procedure, shortened: as §4
[24] = Selectivity index, ratio of IC50 for human KB cells to IC50 for Plasmodium falciparum D6; type: toxicity, cell-based; settings: KB cells versus Plasmodium falciparum D6, read-out: Ratio IC50
Procedure, shortened: (§5)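 Plasmodium falciparum clones were assayed in vitro: D6 (chloroquine-sensitive) and W2 (chloroquine-resistant). IC50 is in μg/mL. The selectivity index is the ratio of the antimalarial to the cytotoxic activity.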

[25] = Inhibition of TK assessed as residual activity at 200 ug/ml
Procedure, shortened: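 The enzyme was tyrosine kinase p56lck, with test compounds at 200 μg/mL. The read-out is the remaining enzyme activity.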

[26] = Inhibition of PKC
[27] = molecular target: Human immunodeficiency virus type 1 reverse transcriptase (Human immunodeficiency virus 1) (UniProt Q72547); assay: as §2; procedure, shortened: as §3
[28] = Selectivity index, ratio of IC50 for human KB cells to IC50 for Plasmodium falciparum W2; type: toxicity, cell-based; settings: KB cells versus Plasmodium falciparum W2, read-out: Ratio IC50; procedure, shortened: as §5

Structure (SMILES)	Activity (Bacillus subtilis [1])	EC50 (KB [2]) [µg/mL]	Activity (Bacillus subtilis [5])	Activity (Escherichia coli [6])	EC50 (ZR-75-1) [µg/mL]	EC50 (Lu1) [µg/mL]	zone of inhibition at 1 µg/disc (Penicillium oxalicum [7]) [mm]	IC50 (Plasmodium falciparum [8]) [µg/mL]	zone of inhibition at 5 µg/disc (Penicillium oxalicum [9]) [mm]	Activity (Escherichia coli [11])	zone of inhibition at 10 µg/disc (Penicillium oxalicum [12]) [mm]	Activity (Micrococcus luteus [16])	EC50 (KB [17]) [µg/mL]	Activity (Micrococcus luteus [18])	Activity (Escherichia coli [19])	Activity (Micrococcus luteus [20])	Activity (Escherichia coli [21])	Activity (Bacillus subtilis [22])	IC50 (Plasmodium falciparum [23]) [µg/mL]	selectivity ratio [24]	other results
CCC[C@@H](OC(C)=O)C1=C(Br)/C(=C/I)OC1=O	Active	0.2 (≈ 0.482 µM)	Active	inactive	< 0.1	1.5 (≈ 3.61 µM)	9	> 10	21	Active	17	Active	0.1 (≈ 0.241 µM)	Active	Active	Active	inactive	Active	4.6 (≈ 11.1 µM)	< 1	zone of inhibition at 0.1 µg/disc (Penicillium oxalicum [3]): 6 mm; IC50 [4]: 700 µM; EC50 (LNCaP): 2 µg/mL (≈ 4.82 µM); Activity (Bacillus subtilis [10]): inactive; Activity (Micrococcus luteus [13]): Active; Activity (Penicillium oxalicum [14]): inactive; EC50 (KB [15]): 3.6 µg/mL (≈ 8.67 µM)
CCC[C@@H](O)C1=C(Br)/C(=C/Cl)OC1=O	Active	1.4 (≈ 4.97 µM)	Active	Active	0.4 (≈ 1.42 µM)	1 (≈ 3.55 µM)	14	> 10	18	Active	22	Active	0.4 (≈ 1.42 µM)	Active	Active	Active	Active	Active	5.9 (≈ 21 µM)	< 1	zone of inhibition at 0.1 µg/disc (Penicillium oxalicum [3]): 6 mm; IC50 [4]: 700 µM; Activity [25]: 1.9%; EC50 (LNCaP): 3 µg/mL (≈ 10.7 µM); Activity (Bacillus subtilis [10]): inactive; Activity (Micrococcus luteus [13]): inactive; EC50 (KB [15]): 1.2 µg/mL (≈ 4.26 µM)
CCCCCCCC/C=C(\Br)C(O)C(Br)Br (configuration not stated)	Active	–	Active	inactive	–	–	5	–	8	inactive	8	inactive	–	Active	Active	Active	inactive	inactive	–	–	Activity (Penicillium oxalicum [3]): inactive; IC50 [26]: ≥ 200 µM; Activity (Penicillium oxalicum [14]): inactive
CCC[C@@H](OC(C)=O)C1=C(Br)[C@](OC)(C(Br)Br)OC1=O	inactive	6.1 (≈ 12.7 µM)	inactive	inactive	3.8 (≈ 7.93 µM)	> 20	4	> 10	8	inactive	9	inactive	6.1 (≈ 12.7 µM)	inactive	inactive	inactive	inactive	inactive	3.8 (≈ 7.93 µM)	2	Activity (Penicillium oxalicum [3]): inactive; Activity [27]: inactive; Activity [25]: 87.5%; EC50 (LNCaP): 4.5 µg/mL (≈ 9.4 µM); Activity (Bacillus subtilis [10]): inactive; Activity (Micrococcus luteus [13]): inactive; EC50 (KB [15]): 5.3 µg/mL (≈ 11.1 µM)
CCC[C@@H](OC(C)=O)C1=C(Br)[C@@](OC)(C(Br)Br)OC1=O	Active	6.2 (≈ 12.9 µM)	Active	inactive	2.8 (≈ 5.85 µM)	> 20	6	> 10	14	inactive	16	inactive	4.1 (≈ 8.56 µM)	Active	inactive	Active	inactive	inactive	5 (≈ 10.4 µM)	1	Activity (Penicillium oxalicum [3]): inactive; Activity [27]: inactive; Activity [25]: 22.7%; EC50 (LNCaP): 3.6 µg/mL (≈ 7.52 µM); Activity (Bacillus subtilis [10]): inactive; Activity (Micrococcus luteus [13]): inactive; EC50 (KB [15]): 3.9 µg/mL (≈ 8.14 µM)
C=C[C@H]1CN2CC[C@H]1C[C@H]2[C@H](O)c1ccnc2ccc(OC)cc12 [QUININE]	–	–	–	–	–	–	–	0.029 (≈ 0.0894 µM)	–	–	–	–	> 20	–	–	–	–	–	0.011 (≈ 0.0339 µM)	> 1830	selectivity ratio [28]: > 700
CCC[C@@H](O)C1=C(Br)/C(=C/I)OC1=O	Active	0.3 (≈ 0.804 µM)	Active	Active	0.3 (≈ 0.804 µM)	1.3 (≈ 3.49 µM)	12	> 10	18	Active	20	Active	0.4 (≈ 1.07 µM)	Active	Active	Active	inactive	inactive	6.8 (≈ 18.2 µM)	< 1	zone of inhibition at 0.1 µg/disc (Penicillium oxalicum [3]): 4 mm; IC50 [4]: 700 µM; Activity [25]: 4.2%; EC50 (LNCaP): < 0.1 µg/mL; Activity (Bacillus subtilis [10]): inactive; Activity (Micrococcus luteus [13]): inactive; EC50 (KB [15]): 4.1 µg/mL (≈ 11 µM)
CCC[C@@H](O)C1=C(Br)C(=C(Br)Br)OC1=O	Active	9.5 (≈ 23.5 µM)	Active	inactive	0.3 (≈ 0.741 µM)	1.7 (≈ 4.2 µM)	17	> 10	23	Active	20	Active	0.5 (≈ 1.23 µM)	Active	Active	Active	inactive	Active	2.8 (≈ 6.92 µM)	< 1	IC50 [4]: 700 µM; Activity [25]: 4.5%; EC50 (LNCaP): 6.7 µg/mL (≈ 16.5 µM); Activity (Micrococcus luteus [13]): Active; zone of inhibition at 0.01 µg/disc (Penicillium oxalicum [14]; read-out: IZ): 4 mm; EC50 (KB [15]): 0.6 µg/mL (≈ 1.48 µM)

Reference: ChEMBL document CHEMBL1158040, “Biological activities and 3D QSAR studies of a series of Delisea pulchra (cf. fimbriata) derived natural products” (J Nat Prod, 2006)
